Experimental data of several laboratories.
Each line is one published result; the experiments were not run side by side.
Target: Angiopoietin-1 receptor (TEK, Homo sapiens, UniProt Q02763)

COc1cc(Nc2ncc(F)c(Nc3ccc4c(n3)NC(=O)C(C)(C)O4)n2)cc(OC)c1OC  inhibition (binding; 10 µM): 94%
Nc1ncc(-c2nc(N3CCOCC3)nc(N3CCOCC3)n2)c(C(F)F)n1  remaining binding (cell-free assay; competition with immobilised ligand; 10 µM): 99%
O=C(NCc1ncc(C(F)(F)F)cc1Cl)c1ccc2c(c1)C1(CCS(=O)(=O)CC1)[C@@H](C1CC1)N2S(=O)(=O)c1ccc(F)cc1  remaining binding (cell-free assay; competition with immobilised ligand; 1 µM): 96%
O=c1[nH]c2ccccc2n1C1CCN(Cc2ccc(-c3[nH]c4cc5ncnc5cc4nc3-c3ccccc3)cc2)CC1  remaining signal (cell-free assay; 0.5 µM): 102%
Cc1nn(C)cc1-c1nc2c(N3CCN(Cc4ccc(Cl)cc4)CC3)c(Cl)cnc2[nH]1  remaining binding (binding; competition with immobilised ligand; 1 µM): 56%
CC(C)(C)c1cc(C=C(C#N)C#N)cc(Br)c1O  remaining activity (enzyme activity; inhibitor; 0.5 µM): 97.9%
Cn1cc(-c2cc(F)cc(N3CCn4c(cc5c4CCCC5)C3=O)c2CO)cc(Nc2ccc(N3CCN(C4COC4)CC3)cn2)c1=O  inhibition (enzyme activity; inhibitor; 0.1 µM): 7%
COCc1c(-c2cc3cc(C)cc(OC)c3s2)c2c(N)ncnn2c1CN1CCNC(=O)C1  inhibition (cell-free assay; competition with immobilised ligand; 1 µM): 89%
Cn1cncc1[C@@](O)(COc1ccc(C#N)cc1-c1ccc(OC(F)(F)F)cc1)c1ccc(C#N)cc1  remaining binding (cell-free assay; competition with immobilised ligand; 1 µM): 92%
COc1ncccc1-c1cnn2ccc(N3CCN(C(=O)OC(C)C)CC3)nc12  remaining binding (binding; competition with immobilised ligand; 1 µM): 98%
